Reference: ChEMBL document CHEMBL3352099, “Anti-osteoporotic and antioxidant activities of chemical constituents of the aerial parts of Ducrosia ismaelis” (Bioorg Med Chem Lett, 2014)

Tests used:
[1] = Antioxidant activity assessed as AAPH-induced peroxyl radical scavenging activity by oxygen radical absorbance assay; type: physicochemical
In short: (§1)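 Peroxyl radical scavenging measured by ORAC, a hydrogen atom transfer assay. Compounds tested at 1-10 µM. Values expressed as µM Trolox equivalents (TE).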

[2] = Antioxidant activity assessed as AAPH-induced peroxyl radical scavenging activity at 10 uM by oxygen radical absorbance assay relative to trolox; type: physicochemical; in short: as §1
RAW264.7 [3] = experiment: Antiosteoporotic activity in mouse RAW264.7 cells assessed as inhibition of RANKL-induced osteoclast formation at 10 uM after 5 days by TRAP assay relative to untreated control; type: functional; set-up: scale not given: the % may be the effect or the level left
In short: (§2)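 RAW 264.7 pre-osteoclast cells induced to form osteoclasts with RANKL. Compounds tested at concentrations up to 10 µM. TRAP activity is expressed as percent of the untreated control, as mean ± SD with n = 3. The untreated control (C) and the RANKL-treated control (TC) are both included.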

RAW264.7 [4] = experiment: Antiosteoporotic activity in mouse RAW264.7 cells assessed as inhibition of RANKL-induced osteoclast formation after 5 days by TRAP assay relative to untreated control; type: functional, cell-based; in short: as §2
[5] = Antioxidant activity assessed as reduction of Cu2+ to Cu+ at 10 uM by reduction assay relative to trolox; type: physicochemical
In short: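 Single electron transfer reducing-capacity assay measuring reduction of Cu2+ ions. Compounds tested at up to 10.0 µM. Values expressed as µM Trolox equivalents, as mean ± SD of three measurements.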

Compound	Activity [1]	Ratio [2]	Ratio [5]	Activity (RAW264.7 [3])	Activity (RAW264.7 [4])
O=c1c(-c2ccc(O)cc2)coc2cc(O[C@@H]3O[C@H](CO)[C@@H](O)[C@H](O)[C@H]3O)ccc12 [DAIDZIN]	Dose-dependent effect	> 20	–	–	–
COc1cc([C@H]2OC[C@H]3[C@@H]2CO[C@@H]3c2ccc(O[C@@H]3O[C@H](CO)[C@@H](O)[C@H](O)[C@H]3O)c(OC)c2)ccc1O	Dose-dependent effect	–	–	–	–
CC1=CC(=O)CC(C)(C)[C@H]1CC[C@@H](C)O[C@@H]1O[C@H](CO)[C@@H](O)[C@H](O)[C@H]1O	Dose-dependent effect	–	–	–	–
COc1cc([C@H]2OC[C@H]3[C@@H]2CO[C@@H]3c2cc(OC)c(OC)c(OC)c2)cc(OC)c1O	Dose-dependent effect	–	23.44	–	–
COc1cc([C@H]2OC[C@H]3[C@@H]2CO[C@@H]3c2cc(OC)c(O[C@@H]3O[C@H](CO)[C@@H](O)[C@H](O)[C@H]3O)c(OC)c2)cc(OC)c1O[C@@H]1O[C@H](CO)[C@@H](O)[C@H](O)[C@H]1O [LIRIODENDRIN]	Dose-dependent effect	–	–	106.05%	Dose-dependent effect
COc1cc(/C=C/CO)ccc1O[C@@H]1O[C@H](CO)[C@@H](O)[C@H](O)[C@H]1O [CONIFERIN]	Dose-dependent effect	–	–	–	–
O=c1c(-c2ccc(O)cc2)coc2cc(O[C@@H]3O[C@H](CO)[C@@H](O)[C@H](O)[C@H]3O)cc(O)c12 [GENISTIN]	Dose-dependent effect	26.55	–	–	–
OC[C@H]1O[C@@H](Oc2ccc3c(c2)OC[C@@]2(O)c4ccc(O)cc4O[C@@H]32)[C@H](O)[C@@H](O)[C@@H]1O	Dose-dependent effect	> 20	–	–	–

Second part, led by results:

Activity [1]	Ratio [2]	Ratio [5]	Compound	Activity (RAW264.7 [3])	Activity (RAW264.7 [4])
Dose-dependent effect	–	–	O=C(c1ccc(O)cc1O[C@@H]1O[C@H](CO)[C@@H](O)[C@H](O)[C@H]1O)[C@H](O)Cc1ccc(O)cc1	–	–
Dose-dependent effect	–	–	COC(=O)/C=C\c1ccc(O)c(CC=C(C)C)c1	85.05%	Dose-dependent effect
Dose-dependent effect	> 20	–	O=c1c(-c2ccc(O[C@@H]3O[C@H](CO)[C@@H](O)[C@H](O)[C@H]3O)cc2)coc2cc(O)ccc12	104.77%	Dose-dependent effect
Dose-dependent effect	–	–	COc1cc(O)c2c(=O)c(-c3ccc(O[C@@H]4O[C@H](CO)[C@@H](O)[C@H](O)[C@H]4O)cc3)coc2c1	–	–
Dose-dependent effect	–	–	C=CCc1ccc(O[C@@H]2O[C@H](CO)[C@@H](O)[C@H](O)[C@H]2O)c(OC)c1 [CITRUSIN C]	100.93%	Dose-dependent effect
Dose-dependent effect	> 20	–	CC(C)=CCc1c(O)ccc(C(=O)/C=C/c2ccc(O)cc2)c1O [ISOBAVACHALCONE]	–	–
Dose-dependent effect	–	–	O=c1oc2cc(O)ccc2c2oc3cc(O)ccc3c12 [COUMESTROL]	–	–
